Measurements pooled from the literature.
Protocols differ between the studies behind these lines.
Target: Insulin receptor (INSR, Homo sapiens, UniProt P06213)

| SMILES | assay | setting | remaining binding [%] |
| --- | --- | --- | --- |
| N[C@H]1CCN(c2nccc(-c3cnn4ncccc34)n2)C1 | binding | 1 µM | 85 |
| CN([C@@H]1CCc2c(CC(=O)O)c3ccccc3n2C1)S(=O)(=O)c1ccc(F)cc1 | cell-free assay, competition with immobilised ligand | 1 µM | 100 |
| c1cncc(-c2cccc(Nc3nccc(NC4CCCCC4)n3)c2)c1 | binding, competition with immobilised ligand | 10 µM | 27 |
| O=C(c1ccc(Nc2nccc(-c3cc4ccccc4s3)n2)cc1)N1CCC(N2CCCC2)CC1 | binding, competition with immobilised ligand | 1 µM | 66 |
| O=C(Nc1cccnn1)N1CCC(=Cc2cccc(Oc3ccc(C(F)(F)F)cn3)c2)CC1 | cell-free assay, competition with immobilised ligand | 1 µM | 100 |
| O=C(NCCCN1CCOCC1)c1ccc(Nc2ncc(Cl)c(-c3ccc(Cl)s3)n2)cc1 | binding, competition with immobilised ligand | 1 µM | 29 |
| N#Cc1ccccc1CSc1nnc2c(n1)[nH]c1ccccc12 | binding, competition with immobilised ligand | 10 µM | 88 |
| CC1CCCN1c1nccc(-c2cnn3ncccc23)n1 (stereo not shown) | binding | 1 µM | 86 |
| O=C(Nc1c[nH]nc1C(=O)NC1CCNCC1)c1cc(F)cc(F)c1 | binding, competition with immobilised ligand | 1 µM | 100 |
| FC(F)(F)Oc1cccc(-c2cnc3ccc(-c4ccncc4)nn23)c1 | cell-free assay, competition with immobilised ligand | 5 µM | 88 |
| Cc1cc(NC(=O)c2cccc(S(F)(F)(F)(F)F)c2)cc(-n2ccn3nc(-c4cccnc4)cc23)c1 | cell-free assay, competition with immobilised ligand | 1 µM | 100 |
| C[C@@H]1CN(c2ccc3ncc(-c4ccc5[nH]nc(C6CC6)c5c4)n3n2)C[C@H](C)O1 | binding, competition with immobilised ligand | 0.5 µM | 81 |
| C=CC(=O)N1CCC(C(=O)NCC(=O)N2CCN(c3nc(-c4cnc(N)nc4C(F)F)nc(N4CCOCC4)n3)CC2)CC1 | binding, competition with immobilised ligand | 1 µM | 99 |
| CN(C)c1ncnc(-c2ccc3nc(Nc4cc(CN5CCN(C(=O)CC(F)(F)F)CC5)ccn4)[nH]c3c2)c1Cl | cell-free assay, competition with immobilised ligand | 1 µM | 100 |
| COc1cnc(Nc2cccc(S(N)(=O)=O)c2)nc1N1CCN(c2ccccc2)CC1 | binding, competition with immobilised ligand | 1 µM | 81 |
| CN(C)C(=O)Cn1cc(-c2nc(C3(c4ccc(-c5cnc(N)nc5)cc4)CC3)no2)cn1 | cell-free assay, competition with immobilised ligand | 1 µM | 90 |
| CC(C)(C)c1ccc(-c2nc(CBr)nn2-c2cccc(O)c2)cc1 | cell-free assay, competition with immobilised ligand | 10 µM | 93 |
| CN(C)c1ncc(F)c(-c2cnn3ncccc23)n1 | binding | 1 µM | 81 |
| Nc1c(C(=O)NCc2ccc(C(=O)NCCCC3CCCCC3)cc2)cnn1-c1ccccc1 | cell-free assay, competition with immobilised ligand | 0.1 µM | 100 |
| CN(CCCC(F)(F)F)c1nccc(-c2cnn3ncccc23)n1 | binding | 1 µM | 78 |
| CCN1CCN(Cc2ccc(C(=O)Nc3ccc(C)c(Oc4ccc5c(c4)CC(=O)N5)c3)cc2C(F)(F)F)CC1 | binding, competition with immobilised ligand | 1 µM | 77 |
| C[C@@H]1CCN(c2nccc(-c3cnn4ncccc34)n2)C1 | binding | 1 µM | 72 |
| O=C(c1ccc(Nc2ncc(Cl)c(-c3ccc(Cl)s3)n2)cc1)N1CCC(N2CCCC2)CC1 | binding, competition with immobilised ligand | 1 µM | 2.3 |
| COc1ccc2c(c1)O[C@@H](c1ccc(OC)c(OC)c1)C[C@H]2NC(=O)C1(c2ccc3c(c2)OC(F)(F)O3)CC1 | cell-free assay, competition with immobilised ligand | 1 µM | 79 |
| F[C@@H]1CCN(c2nccc(-c3cnn4ncccc34)n2)C1 | binding | 1 µM | 91 |
